Assay outcomes (PubChem BioAssay)
T cruzi growth-1: inhibitors of T. cruzi proliferation. T. cruzi beta-gal in NIH3T3, GalScreen luminescence, 90 h. inhibition, % at 8.34 µM. hit rate 5.9% among 77,000;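 active = mean inhibition above about 93%, with at least 55% of replicates each passing it, limit read from the data, passing the limit was not always enough; inconclusive = only one of those two conditions holds; inactive = neither condition holds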
KDM4C inh: blocks human GASC-1 (KDM4C) demethylase activity; Q9H3R0; GST-KDM4C 2-372, H3K9me3 peptide, LANCE TR-FRET; inhibition, % at 12.5 µM; hit rate 0.15% among 96,000;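 active = mean replicate inhibition above about 25%, with at least 55% of replicates also reaching it, limit read from the data, passing the limit was not always enough; inconclusive = only one of those two conditions met; inactive = neither condition met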
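System – N-terminal GST-fused human GASC-1 (KDM4C) fragment, residues 2-372 · Input – enzyme final amount 10 nM · Technique – LANCE TR-FRET, Eu antibody, ULight-streptavidin, EDTA, ex 340 nm, em 618/671 nm · Medium – HEPES buffer, pH 7.5, plus ascorbate · Incubation – enzyme reaction 30 min, then detection 60 min, both room temperature · Reagent – H3K9me3 peptide with Fe(II)/2OG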
IDH1 mut inh: IDH1 R132H (human) inhibition; hit rate 0.18% among 70,000; inhibition, % at 10 µM; IDH1 R132H reductase, diaphorase/resazurin fluorescence, 60 min; O75874; in the data active = inhibition above about 34%; inconclusive = no clear call, values can overlap the other calls; inactive = below about 11%
Target sequence (O75874 whole entry R132H): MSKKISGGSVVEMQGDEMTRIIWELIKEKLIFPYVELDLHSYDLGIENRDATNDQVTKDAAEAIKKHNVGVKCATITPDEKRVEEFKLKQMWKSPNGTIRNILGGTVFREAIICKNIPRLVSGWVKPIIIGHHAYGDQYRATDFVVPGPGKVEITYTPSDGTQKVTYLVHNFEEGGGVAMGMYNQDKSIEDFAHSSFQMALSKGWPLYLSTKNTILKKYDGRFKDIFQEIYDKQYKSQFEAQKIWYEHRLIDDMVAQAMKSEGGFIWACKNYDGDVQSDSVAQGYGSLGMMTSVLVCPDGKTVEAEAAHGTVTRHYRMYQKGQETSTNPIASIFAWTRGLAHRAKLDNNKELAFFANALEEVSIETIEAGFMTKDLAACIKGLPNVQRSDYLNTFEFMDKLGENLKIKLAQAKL
Pf Dd2 growth: P. falciparum Dd2 growth inhibition; SYBR Green, 72 h; active compounds read low; activity change, % at 10 µM; hit rate 2.3% among 94,000; AID 1159554; in the data active = activity change below about -80%; inconclusive = no clear call, values can overlap the other calls
T cruzi growth-2: Trypanosoma cruzi proliferation inhibition. shares compounds with T cruzi growth-1. T. cruzi beta-gal in NIH3T3, GalScreen luminescence, 90 h. inhibition, % at 8.35 µM. hit rate 72% among 5,600. AID 651739;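 active = mean replicate inhibition above about 95% and at least 55% of replicates individually reaching it, limit read from the data; inconclusive = only one of the two criteria is met; inactive = neither criterion is met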
T cruzi growth-3: Trypanosoma cruzi proliferation inhibition; T. cruzi beta-gal in NIH3T3, GalScreen luminescence, 90 h; inhibition, % at 2.09 µM; hit rate 21% among 5,600; shares compounds with T cruzi growth-1;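 active = mean inhibition above about 95%, with at least 55% of replicates also reaching it, limit read from the data; inconclusive = meets just one of the two conditions; inactive = meets neither condition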
NIH3T3 tox: NIH/3T3 (mouse) viability loss. hit rate 14% among 5,600. cytotoxicity (signal decrease), % at 8.35 µM. shares compounds with T cruzi growth-1. NIH/3T3 viability, CellTiter-Glo ATP luminescence, 90 h;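 active = mean signal decrease across replicates above about 35% based on untreated-well scatter, with enough replicates individually passing, limit read from the data; inconclusive = no rule stated though some were filed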
3T3 cytotox 2: cytotoxicity in mouse NIH/3T3 fibroblasts; NIH/3T3 viability, CellTiter-Glo ATP luminescence, 90 h; hit rate 56% among 5,600; shares compounds with T cruzi growth-1; AID 651744; inhibition, % at 24.9 µM;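 active = mean loss of cell viability signal at or above a set limit, and enough replicates individually reaching it; inconclusive = meets only the mean limit or only the replicate share; inactive = meets neither condition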
Of the large screens only hits and unclear results are named; the others gave an inactive call (follow-up assays come after a bar, where shown); ! = not active in a repeat. The list is not random: actives were taken first. Their share in the collection is about 5.8%.

C[C@H]1CN([C@@H](C)CO)S(=O)(=O)c2ccc(C#CCN(C)C)cc2O[C@H]1CN(C)Cc1ccccc1F	T cruzi growth-1 100 | T cruzi growth-2 96 | T cruzi growth-3 inactive | NIH3T3 tox inactive | 3T3 cytotox 2 34
CCNC(=O)[C@H]1[C@H](CO)[C@H]2Cn3c(ccc(C4=CCCCC4)c3=O)[C@@H]1N2Cc1cocn1	T cruzi growth-1 inconclusive (no result: IDH1 mut inh) | T cruzi growth-2 inactive | T cruzi growth-3 inactive | NIH3T3 tox inactive | 3T3 cytotox 2 inactive
CC(=O)Nc1ccc(NC(=O)CN(c2cc(C(F)(F)F)ccc2Cl)S(C)(=O)=O)cc1	none (no result: T cruzi growth-1, KDM4C inh, Pf Dd2 growth)
COc1ccccc1NC(=O)N1CCCCN2[C@H](C1)[C@@H](c1ccc(-c3cccc(F)c3)cc1)[C@@H]2CO	none (no result: IDH1 mut inh)
Cc1cc(Br)ccc1NC(=O)CCCN1C(=O)c2ccccc2C1=O	none (no result: T cruzi growth-1, KDM4C inh, Pf Dd2 growth)
C[C@@H]1CCCCO[C@@H](CN(C)Cc2ccc(C(F)(F)F)cc2)[C@@H](C)CN([C@@H](C)CO)C(=O)c2cc(NC(=O)C3CCCCC3)ccc2O1	T cruzi growth-1 inconclusive | T cruzi growth-2 102.4 | T cruzi growth-3 inactive | NIH3T3 tox inactive | 3T3 cytotox 2 inactive
COc1ccc(S(=O)(=O)N(C)C[C@@H]2Oc3cc(C4=CCCC4)ccc3S(=O)(=O)N([C@H](C)CO)C[C@@H]2C)cc1	T cruzi growth-1 120 | T cruzi growth-2 101 | T cruzi growth-3 inactive | NIH3T3 tox inactive | 3T3 cytotox 2 49
CS(=O)(=O)Nc1ccc2c(c1)[C@H]1C[C@H](CC(=O)NCc3ccncc3)O[C@@H](CO)[C@H]1O2	T cruzi growth-1 102.3 | T cruzi growth-2 inactive | T cruzi growth-3 inactive | NIH3T3 tox inactive | 3T3 cytotox 2 inactive
CN(C)C(=O)c1ccc(-c2ccc([C@@H]3[C@@H](C#N)N(C(=O)C4CCOCC4)[C@H]3CO)cc2)cc1	T cruzi growth-1 98 (no result: IDH1 mut inh) | T cruzi growth-2 inactive | T cruzi growth-3 inactive | NIH3T3 tox inactive | 3T3 cytotox 2 inactive
CN1CCN(C(=O)CN(c2cccc3ccccc23)S(C)(=O)=O)CC1	none (no result: T cruzi growth-1, KDM4C inh, Pf Dd2 growth)
COc1ccc(F)cc1S(=O)(=O)NCc1cccnc1	none (no result: T cruzi growth-1, KDM4C inh, Pf Dd2 growth)
Cc1ccc(S(=O)(=O)Nc2ccc3c(c2)C(=O)N([C@@H](C)CO)C[C@H](C)[C@@H](CN(C)S(=O)(=O)c2ccc(Cl)cc2)OCCCC[C@@H](C)O3)cc1	Pf Dd2 growth inconclusive
C[C@H]1CN([C@@H](C)CO)S(=O)(=O)c2ccc(-c3cccnc3)cc2O[C@@H]1CN(C)Cc1ccncc1	T cruzi growth-1 inconclusive | T cruzi growth-2 101 | T cruzi growth-3 inactive | NIH3T3 tox inactive | 3T3 cytotox 2 28
CCCC#Cc1ccc2c(c1)O[C@@H](CN(C)C(=O)C1CCC1)[C@H](C)CN([C@@H](C)CO)S2(=O)=O	none (no result: IDH1 mut inh)
Cc1ccc(-c2cnc3c(c2)C(=O)N([C@H](C)CO)C[C@H](C)[C@@H](CN(C)Cc2ccccc2F)O3)cc1	T cruzi growth-1 109! | T cruzi growth-2 108 | T cruzi growth-3 inactive | NIH3T3 tox inactive | 3T3 cytotox 2 69
CN(C)CC#Cc1ccc([C@H]2[C@@H](CO)N3CCCCN(C(=O)C4CC4)C[C@@H]23)cc1	none (no result: KDM4C inh, IDH1 mut inh)
N#C[C@H]1[C@H](c2ccc(C#Cc3ccc(F)cc3)cc2)[C@H](CO)N1C(=O)C1CC1	T cruzi growth-1 114 (no result: IDH1 mut inh) | T cruzi growth-2 102 | T cruzi growth-3 inactive | NIH3T3 tox inactive | 3T3 cytotox 2 80
COC(=O)[C@@H]1[C@@H](CO)[C@@H]2Cn3c(ccc(-c4ccc(F)cc4)c3=O)[C@@H]2N1C(=O)C1CCC1	T cruzi growth-1 114 (no result: IDH1 mut inh, Pf Dd2 growth) | T cruzi growth-2 inactive | T cruzi growth-3 inactive | NIH3T3 tox inactive | 3T3 cytotox 2 inactive
C[C@H](CO)N1C[C@H](C)[C@H](CN(C)C(=O)c2ccccc2)OCCCC[C@H](C)Oc2ccc(NS(=O)(=O)c3ccc(Cl)cc3)cc2C1=O	T cruzi growth-1 101 (no result: IDH1 mut inh) | T cruzi growth-2 inactive | T cruzi growth-3 inactive | NIH3T3 tox inactive | 3T3 cytotox 2 inactive
